The results in this text go back to ChEMBL document CHEMBL1145153, “Discovery of potent anilide inhibitors against the severe acute respiratory syndrome 3CL protease” (J Med Chem, 2005).

Molecules are shown by their SMILES. *1 amine or outer side, *2 acyl side, *3 side chain or, on linkers, in order; H or OH if unused. Where a SMILES comes first, the peptide text is derived from it. [ ]: non-standard residue; d: D form. The star is where a group is joined. ξ: configuration not given here. NH(2-Cl-4-NO2-phenyl) = O=[N+]([O-])c1ccc(N*)c(Cl)c1; Phe(4-F) = N[C@@H](Cc1ccc(F)cc1)C(=O)O; Thr(3ξ) = CC(O)[C@H](N)C(=O)O; Morpholide = C1CN(*)CCO1; Cbz = O=C(OCc1ccccc1)*; CO = O=C([*:1])[*:2]; Piv = CC(C)(C)C(=O)*; Propionyl = CCC(=O)*; Bz = O=C(c1ccccc1)*; X1 = CC1CCN(*)O1

One test in a line: Concentration required to inhibit SARS-CoV 3CL protease catalyzed cleavage of fluorogenic peptide Dabcyl-KTSAVLQSGFRKME-Edans by 50%. A digest of the protocol:
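Purified enzyme (stock held in 12 mM Tris-HCl pH 7.5, 120 mM NaCl, 0.1 mM EDTA, 1 mM DTT, 7.5 mM β-ME) at 50 nM with 6 μM substrate in 20 mM Bis-Tris pH 7.0. Cleavage followed as fluorescence increase, excitation 355 nm, emission 538 nm. IC50 taken from initial velocities plotted against inhibitor concentration.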
In turn, `O=C(Nc1ccc([N+](=O)[O-])cc1Cl)C(Cc1ccccc1)NC(=O)[C@H](O)[C@@H](O)C(=O)N[C@@H](Cc1ccccc1)C(=O)Nc1ccc([N+](=O)[O-])cc1Cl` (stereo not given in full) showed a half-inhibitory concentration (IC50) of 5 µM.

In turn, `CCC(=O)N[C@H](C(=O)N[C@@H](CC(C)C)C(=O)N[C@H](C(=O)N[C@@H](Cc1ccccc1)C(=O)Nc1ccc([N+](=O)[O-])cc1Cl)C(C)O)C(C)C` (stereo not given in full) (Propionyl-VL[Thr(3ξ)]F-{NH(2-Cl-4-NO2-phenyl)}) registered a concentration for half-maximal inhibition (IC50) of 7 µM.

As for `CC(C)(C)OC(=O)N[C@@H](Cc1ccccc1)C(=O)Nc1ccc([N+](=O)[O-])cc1Cl`, the IC50 is above 50 µM.

As for `CN(C)c1ccc(C(=O)N[C@@H](Cc2ccccc2)C(=O)Nc2ccccc2Cl)cc1`, the half-maximal inhibitory concentration (IC50) was above 10 µM.

`CCCCCCCCCCCCCCC(Br)C(=O)N[C@@H](Cc1ccccc1)C(=O)Nc1ccc([N+](=O)[O-])cc1Cl` (stereo not given in full) showed an IC50 of 3 µM.

Take `O=C(/C=C/c1c[nH]c2ccccc12)N[C@@H](Cc1ccccc1)C(=O)Nc1ccc([N+](=O)[O-])cc1Cl`: the IC50 amounted to 3 µM.

The molecule `CCC(=O)N[C@H](C(=O)C[C@@H](CC(C)C)C(=O)N[C@@H](Cc1ccccc1)C(=O)Nc1ccc([N+](=O)[O-])cc1Cl)C(C)C` had an IC50 of 27 µM.

For the molecule `CN(C)c1ccc(C(=O)N[C@@H](Cc2ccccc2)C(=O)Nc2ccc([N+](=O)[O-])cc2Cl)cc1`, the IC50 was determined as 0.06 µM.

Turning to `CC(C)C[C@H](CC(=O)[C@@H](NC(=O)c1cccs1)C(C)C)C(=O)N[C@@H](Cc1ccccc1)C(=O)Nc1ccc([N+](=O)[O-])cc1Cl`, the IC50 came out at 22 µM.

Consider `CCC(=O)N[C@H](C(=O)N[C@@H](Cc1ccc(F)cc1)C(=O)N[C@H](C(=O)N[C@@H](Cc1ccccc1)C(=O)Nc1ccc([N+](=O)[O-])cc1Cl)C(C)O)C(C)C` (stereo not given in full) (Propionyl-V[Phe(4-F)][Thr(3ξ)]F-{NH(2-Cl-4-NO2-phenyl)}), for which the IC50 amounted to 5 µM.

The molecule `O=C(CCC(=O)N[C@@H](Cc1ccccc1)C(=O)Nc1ccc([N+](=O)[O-])cc1Cl)NC(Cc1ccccc1)C(=O)Nc1ccc([N+](=O)[O-])cc1Cl` (stereo not given in full) had a 50% inhibitory concentration (IC50) above 50 µM.

As to `CN(C)c1ccc(C(=O)N[C@@H](Cc2ccccc2)C(=O)Nc2ccccc2)cc1`, the IC50 is above 10 µM.

Molecule `O=C(N[C@@H](Cc1ccccc1)C(=O)Nc1ccc([N+](=O)[O-])cc1Cl)c1ccccc1` returned a half-inhibitory concentration (IC50) above 10 µM.

Regarding `CCCC(=O)N[C@H](C(=O)N[C@@H](CC(C)C)C(=O)N[C@@H](Cc1ccccc1)C(=O)Nc1ccc([N+](=O)[O-])cc1Cl)C(C)C`, the concentration for half-maximal inhibition (IC50) was determined as 7 µM.

Molecule `Nc1ccc(C(=O)N[C@@H](Cc2ccccc2)C(=O)Nc2ccc([N+](=O)[O-])cc2Cl)cc1N` had an IC50 of 2 µM.

`CC(O)[C@H](NC(=O)[C@H](O)[C@@H](O)C(=O)N[C@H](C(=O)N[C@H](Cc1ccccc1)C(=O)Nc1ccc([N+](=O)[O-])cc1Cl)C(C)O)C(=O)N[C@@H](Cc1ccccc1)C(=O)Nc1ccc([N+](=O)[O-])cc1Cl` (stereo not given in full) displayed an IC50 of 2 µM.

Turning to `CC(C)[C@H](NC(=O)c1cccs1)C(=O)C[C@@H](Cc1ccccc1)C(=O)N[C@@H](Cc1ccccc1)C(=O)Nc1ccc([N+](=O)[O-])cc1Cl`, half-maximal inhibition (IC50) required 16 µM.

In the case of `CC1CCN(C(=O)N[C@H](C(=O)N[C@@H](Cc2ccccc2)C(=O)N[C@H](C(=O)N[C@@H](Cc2ccccc2)C(=O)Nc2ccc([N+](=O)[O-])cc2Cl)C(C)O)C(C)C)O1` (stereo not given in full) ({X1-CO}-VF[Thr(3ξ)]F-{NH(2-Cl-4-NO2-phenyl)}), the half-inhibitory concentration (IC50) amounted to 5 µM.

Consider `CC(C)[C@H](NC(=O)c1cccs1)C(=O)N[C@@H](Cc1ccccc1)C(=O)N[C@@H](Cc1ccccc1)C(=O)Nc1ccc([N+](=O)[O-])cc1Cl`, for which the IC50 came to 5 µM.

`CC(C)C[C@H](CC(=O)[C@@H](NC(=O)c1ccccc1)C(C)C)C(=O)N[C@@H](Cc1ccccc1)C(=O)Nc1ccc([N+](=O)[O-])cc1Cl` came in with a half-maximal inhibitory concentration (IC50) of 21 µM.

Take `O=C(N[C@@H](Cc1ccccc1)C(=O)Nc1ccc([N+](=O)[O-])cc1)c1ccccc1`: the concentration for half-maximal inhibition (IC50) is above 10 µM.

`O=C(N[C@@H](Cc1ccccc1)C(=O)Nc1ccc([N+](=O)[O-])cc1Cl)c1ccc([N+](=O)[O-])cc1` came in with an IC50 above 10 µM.

As for `CC(C)[C@H](NC(=O)c1ccccc1)C(=O)N[C@@H](Cc1ccc(F)cc1)C(=O)N[C@H](C(=O)N[C@@H](Cc1ccccc1)C(=O)Nc1ccc([N+](=O)[O-])cc1Cl)C(C)O` (stereo not given in full) (Bz-V[Phe(4-F)][Thr(3ξ)]F-{NH(2-Cl-4-NO2-phenyl)}), the IC50 was 2 µM.

On to `CC(C)C[C@H](NC(=O)[C@@H](NC(=O)N1CCOCC1)C(C)C)C(=O)N[C@@H](Cc1ccccc1)C(=O)Nc1ccc([N+](=O)[O-])cc1Cl`, for which the midpoint of inhibition, the IC50, lay at 19 µM.

As for `CC1CCN(C(=O)N[C@H](C(=O)N[C@@H](Cc2ccccc2)C(=O)N[C@@H](Cc2ccccc2)C(=O)Nc2ccc([N+](=O)[O-])cc2Cl)C(C)C)O1` (stereo not given in full), half-maximal inhibition (IC50) was put at 7 µM.

`CC(C)C[C@H](CC(=O)[C@@H](NC(=O)N1CCOCC1)C(C)C)C(=O)N[C@@H](Cc1ccccc1)C(=O)Nc1ccc([N+](=O)[O-])cc1Cl` returned an IC50 of 29 µM.

With `CC(C)C[C@H](NC(=O)[C@@H](NC(=O)c1ccccc1)C(C)C)C(=O)N[C@@H](Cc1ccccc1)C(=O)Nc1ccc([N+](=O)[O-])cc1Cl`, it took 4 µM to reach half-maximal inhibition (IC50).

With `CC(C)C[C@H](CC(=O)[C@@H](NC(=O)OC(C)(C)C)C(C)C)C(=O)N[C@@H](Cc1ccccc1)C(=O)Nc1ccc([N+](=O)[O-])cc1Cl`, the midpoint of inhibition, the IC50, lay at 19 µM.

For the molecule `CC(C)C[C@H](NC(=O)[C@@H](NC(=O)OC(C)(C)C)C(C)C)C(=O)N[C@@H](Cc1ccccc1)C(=O)Nc1ccc([N+](=O)[O-])cc1Cl`, the concentration for half-maximal inhibition (IC50) was above 10 µM.

Take `CC(C)[C@H](NC(=O)OCc1ccccc1)C(=O)N[C@@H](Cc1ccccc1)C(=O)N[C@H](C(=O)N[C@@H](Cc1ccccc1)C(=O)Nc1ccc([N+](=O)[O-])cc1Cl)C(C)O` (stereo not given in full) (Cbz-VF[Thr(3ξ)]F-{NH(2-Cl-4-NO2-phenyl)}): the 50% inhibitory concentration (IC50) amounted to 6 µM.

`O=C(Nc1ccc([N+](=O)[O-])cc1Cl)c1cc(Cl)ccc1O` [NICLOSAMIDE] displayed an IC50 above 10 µM.

`CC(O)[C@H](NC(=O)CCC(=O)N[C@H](C(=O)N[C@@H](Cc1ccccc1)C(=O)Nc1ccc([N+](=O)[O-])cc1Cl)C(C)O)C(=O)NC(Cc1ccccc1)C(=O)Nc1ccc([N+](=O)[O-])cc1Cl` (stereo not given in full) had an IC50 of 2 µM.

Molecule `CC(C)C[C@H](NC(=O)[C@@H](NC(=O)N1CCOCC1)C(C)C)C(=O)N[C@H](C(=O)N[C@@H](Cc1ccccc1)C(=O)Nc1ccc([N+](=O)[O-])cc1Cl)C(C)O` (stereo not given in full) ({Morpholide-CO}-VL[Thr(3ξ)]F-{NH(2-Cl-4-NO2-phenyl)}) registered a half-maximal inhibitory concentration (IC50) of 16 µM.

In turn, `CC(C)C[C@H](NC(=O)[C@@H](NC(=O)c1cccs1)C(C)C)C(=O)N[C@@H](Cc1ccccc1)C(=O)Nc1ccc([N+](=O)[O-])cc1Cl` returned an IC50 of 5 µM.

As for `CC(O)[C@H](NC(=O)C[C@@H](O)C(=O)N[C@H](C(=O)N[C@@H](Cc1ccccc1)C(=O)Nc1ccc([N+](=O)[O-])cc1Cl)C(C)O)C(=O)NC(Cc1ccccc1)C(=O)Nc1ccc([N+](=O)[O-])cc1Cl` (stereo not given in full), the IC50 is 2 µM.

Turning to `CC(C)[C@H](NC(=O)C(C)(C)C)C(=O)N[C@@H](Cc1ccccc1)C(=O)N[C@H](C(=O)N[C@@H](Cc1ccccc1)C(=O)Nc1ccc([N+](=O)[O-])cc1Cl)C(C)O` (stereo not given in full) (Piv-VF[Thr(3ξ)]F-{NH(2-Cl-4-NO2-phenyl)}), it took 2 µM to reach half-maximal inhibition (IC50).

Regarding `O=C(C[C@H](O)C(=O)N[C@@H](Cc1ccccc1)C(=O)Nc1ccc([N+](=O)[O-])cc1Cl)NC(Cc1ccccc1)C(=O)Nc1ccc([N+](=O)[O-])cc1Cl` (stereo not given in full), the IC50 was 4 µM.

On to `CN(C)c1ccc(C(=O)N[C@@H](Cc2ccccc2)C(=O)Nc2ccc([N+](=O)[O-])cc2)cc1`, for which the IC50 was above 10 µM.

The nature of the next test: Inhibitory constant against SARS-CoV 3CL protease catalyzed cleavage of fluorogenic peptide Dabcyl-KTSAVLQSGFRKME-Edans. A digest of the protocol:
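Fluorometric cleavage assay in 20 mM Bis-Tris pH 7.0, excitation 355 nm, emission 538 nm. Enzyme stock held in 12 mM Tris-HCl pH 7.5 with NaCl, EDTA, DTT and β-ME. Initial rates measured at two fixed inhibitor concentrations across various substrate concentrations. Ki derived using double-reciprocal plots of rate versus substrate concentration.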
`CN(C)c1ccc(C(=O)N[C@@H](Cc2ccccc2)C(=O)Nc2ccc([N+](=O)[O-])cc2Cl)cc1` showed a Ki of 0.03 µM.

`CC1CCN(C(=O)N[C@H](C(=O)N[C@@H](Cc2ccccc2)C(=O)N[C@H](C(=O)N[C@@H](Cc2ccccc2)C(=O)Nc2ccc([N+](=O)[O-])cc2Cl)C(C)O)C(C)C)O1` (stereo not given in full) ({X1-CO}-VF[Thr(3ξ)]F-{NH(2-Cl-4-NO2-phenyl)}) gave an inhibition constant (Ki) of 1.61 µM.

For the molecule `CC(C)[C@H](NC(=O)c1cccs1)C(=O)N[C@@H](Cc1ccccc1)C(=O)N[C@@H](Cc1ccccc1)C(=O)Nc1ccc([N+](=O)[O-])cc1Cl`, the Ki was determined as 4.3 µM.

Molecule `CC1CCN(C(=O)N[C@H](C(=O)N[C@@H](Cc2ccccc2)C(=O)N[C@@H](Cc2ccccc2)C(=O)Nc2ccc([N+](=O)[O-])cc2Cl)C(C)C)O1` (stereo not given in full) displayed a Ki of 2.9 µM.

In turn, `CC(C)[C@H](NC(=O)OCc1ccccc1)C(=O)N[C@@H](Cc1ccccc1)C(=O)N[C@H](C(=O)N[C@@H](Cc1ccccc1)C(=O)Nc1ccc([N+](=O)[O-])cc1Cl)C(C)O` (stereo not given in full) (Cbz-VF[Thr(3ξ)]F-{NH(2-Cl-4-NO2-phenyl)}) returned a Ki of 1.51 µM.

The molecule `CC(C)C[C@H](NC(=O)[C@@H](NC(=O)c1cccs1)C(C)C)C(=O)N[C@@H](Cc1ccccc1)C(=O)Nc1ccc([N+](=O)[O-])cc1Cl` had a Ki of 2.29 µM.

Molecule `O=C(C[C@H](O)C(=O)N[C@@H](Cc1ccccc1)C(=O)Nc1ccc([N+](=O)[O-])cc1Cl)NC(Cc1ccccc1)C(=O)Nc1ccc([N+](=O)[O-])cc1Cl` (stereo not given in full) returned a Ki of 3.1 µM.

Usually IC50 stands for the concentration that inhibits the measured activity by half. Higher therefore signals a need for much substance. Broadly, the Ki is the dissociation constant of the complex between target and ligand, obtained from inhibition or displacement. Read a low Ki as a stronger hold on the target.
